Reference: ChEMBL document CHEMBL4359879, “Synthesis and evaluation of 2-carboxy indole derivatives as potent and selective anti-leukemic agents” (Eur J Med Chem, 2019)
Active and inactive are the calls of the source. The calls are words filed in the database; no cut-off is given here.

Columns and labels:
Assay type in all cases: functional, cell-based
CCRF-CEM = assay: Antiproliferative activity against human CEM cells incubated for 48 hrs by MTT assay
In short: (§1)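 Cells grown in RPMI-1640 with 10% FBS, penicillin/streptomycin, 37 °C, 5% CO2. After 48 h of exposure to a dilution series, MTT was added (0.5 mg/ml final) for 4 h. Formazan was dissolved overnight in acidic SDS (10% SDS, 0.01 mol/L HCl) and absorbance read at 570 and 620 nm. Survival was expressed relative to controls, and EC50 was fitted from dose-response curves.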

RS4-11 = assay: Antiproliferative activity against human RS4:11 cells incubated for 48 hrs by MTT assay; details: RS4-11, 48 h; in short: as §1
HL-60 [1] = assay: Induction of differentiation in human HL60 cells assessed as increase in CD11b positive cells at 2 uM incubated for 48 hrs by 7-AAD staining-based flow cytometric analysis
In short: (§2)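 Vitamin D3 at 100 nM and ATRA at 2 μM served as positive controls. Stained with APC anti-CD11b and PE anti-CD14 for 30 min at 4 °C, then 7-AAD.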

HL-60 [2] = assay: Induction of differentiation in human HL60 cells assessed as increase in CD14 positive cells at 100 nM incubated for 48 hrs by 7-AAD staining-based flow cytometric analysis; in short: as §2

| Compound | EC50 (CCRF-CEM) [µM] | EC50 (RS4-11) [µM] | Activity (HL-60 [1]) | Activity (HL-60 [2]) |
| --- | --- | --- | --- | --- |
| COC(=O)c1[nH]c2ccccc2c1-c1ccc(OC)cc1 | > 100 | > 100 | – | – |
| COC(=O)c1[nH]c2ccc(OC)cc2c1-c1ccc(C(F)(F)F)cc1 | > 100 | > 100 | – | – |
| COC(=O)Cc1c(C(=O)OC)[nH]c2cc(OC)ccc12 | > 100 | > 100 | – | – |
| COC(=O)c1c(-c2ccc(C(F)(F)F)cc2)c2ccc(OC)cc2n1O | 0.39 | 0.3 | – | – |
| CCOC(=O)c1[nH]c2cc(OC)ccc2c1-c1ccc(C(F)(F)F)cc1 | > 100 | > 100 | – | – |
| COC(=O)c1[nH]c2cc(OC)ccc2c1-c1ccc(F)cc1 | 10 | 85.6 | – | – |
| COC(=O)c1[nH]c2ccccc2c1-c1ccccc1 | 35.8 | 95.2 | – | – |
| CC1=C(/C=C/C(C)=C/C=C/C(C)=C/C(=O)O)C(C)(C)CCC1 | – | – | Active | – |
| COC(=O)c1[nH]c2cc(C(F)(F)F)ccc2c1-c1ccc(C(F)(F)F)cc1 | > 100 | > 100 | – | – |
| COc1ccc2c(-c3ccc(C(F)(F)F)cc3)c(C(=O)N[C@@H](Cc3ccccc3)C(=O)O)[nH]c2c1 | 52 | 43.1 | – | – |
| COc1ccc2c(-c3ccc(C(F)(F)F)cc3)c(C(=O)O)[nH]c2c1 | 19.8 | 24.4 | – | – |
| COC(=O)c1[nH]c2cc(OC)ccc2c1Cc1ccccc1 | 8.7 | 61.6 | – | – |
| CCc1c(C(=O)OC)[nH]c2cc(OC)ccc12 | > 100 | > 100 | – | – |
| C=C1/C(=C\C=C2/CCC[C@]3(C)[C@@H]([C@H](C)CCCC(C)(C)O)CC[C@@H]23)C[C@@H](O)C[C@@H]1O | – | – | – | Active |
| COC(=O)c1[nH]c2cc(C(F)(F)F)ccc2c1-c1ccc(OC)cc1 | > 100 | > 100 | – | – |
| COC(=O)c1[nH]c2cc(OC)ccc2c1C | > 100 | > 100 | – | – |

| Compound | EC50 (CCRF-CEM) [µM] | EC50 (RS4-11) [µM] | Activity (HL-60 [1]) | Activity (HL-60 [2]) |
| --- | --- | --- | --- | --- |
| COC(=O)c1[nH]c2ccccc2c1-c1ccc(F)cc1 | > 100 | > 100 | – | – |
| COC(=O)c1[nH]c2cc(O)ccc2c1-c1ccc(C(F)(F)F)cc1 | 9.9 | 10.3 | – | – |
| COC(=O)c1c(-c2ccc(C(F)(F)F)cc2)c2ccc(OC)cc2n1Cc1ccccc1 | > 100 | > 100 | – | – |
| COC(=O)c1[nH]c2cc(OC)ccc2c1C1CCCCC1 | 80.2 | > 100 | – | – |
| COc1ccc2c(-c3ccc(C(F)(F)F)cc3)c(C(=O)OC(C)(C)C)[nH]c2c1 | > 100 | > 100 | – | – |
| COC(=O)c1[nH]c2cc(OC)ccc2c1C(=O)OC | > 100 | > 100 | – | – |
| COC(=O)c1[nH]c2cc(OC)ccc2c1-c1ccc(Cl)c(Cl)c1 | 0.58 | 3.8 | – | – |
| COC(=O)c1[nH]c2ccccc2c1-c1ccc(C(F)(F)F)cc1 | > 100 | > 100 | – | – |
| COC(=O)c1[nH]c2cc(OC)ccc2c1-c1ccccc1OC | 1.9 | 10.5 | – | – |
| COC(=O)c1[nH]c2cc(C(F)(F)F)ccc2c1-c1ccccc1 | > 100 | > 100 | – | – |
| COC(=O)c1c(-c2ccc(C(F)(F)F)cc2)c2ccc(OC)cc2n1C | > 100 | > 100 | – | – |
| COC(=O)c1[nH]c2cc(OC)ccc2c1CC(C)C | 16.6 | 37.8 | – | – |
| COC(=O)c1[nH]c2cc(OC)ccc2c1C(C)C | > 100 | 81.5 | – | – |
| COc1ccc2c(-c3ccc(C(F)(F)F)cc3)c(C(=O)N3CCOCC3)[nH]c2c1 | 29.7 | 47.6 | – | – |
| COC(=O)c1[nH]c2cc(OC)ccc2c1-c1ccc(Br)cc1 | 0.33 | 0.2 | – | – |
